What was measured:
[1] = system: Raji; assay: Inhibition of TPA-induced EBV-early antigen activation in human Raji cells at 10 molar ratio relative to TPA; format: cell-based; parameters: scale not given: the % may be the effect or the level left; conditions: human gammaherpesvirus 4
[2] = Cytotoxicity against human Raji cells assessed as cell viability at 100 molar ratio; format: cell-based; conditions: read-out: Activity
Outline: (§1)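 Raji cells were treated with 32 pmol TPA to induce EBV early antigen activation. The test agent was added at 10, 100, 500 or 1000 mol ratio relative to TPA, and Raji cell viability was measured alongside EA activation.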

[3] = system: Raji; assay: Inhibition of TPA-induced EBV-early antigen activation in human Raji cells at 1000 molar ratio relative to TPA; format: cell-based; parameters: scale not given: the % may be the effect or the level left; conditions: human gammaherpesvirus 4
[4] = Cytotoxicity against human Raji cells assessed as cell viability at 1000 molar ratio; format: cell-based; conditions: read-out: Activity; outline: as §1
[5] = Cytotoxicity against human Raji cells assessed as cell viability at 500 molar ratio; format: cell-based; conditions: read-out: Activity; outline: as §1
[6] = system: Raji; assay: Inhibition of TPA-induced EBV-early antigen activation in human Raji cells at 500 molar ratio relative to TPA; format: cell-based; parameters: scale not given: the % may be the effect or the level left; conditions: human gammaherpesvirus 4
[7] = Cytotoxicity against human Raji cells assessed as cell viability at 10 molar ratio; format: cell-based; conditions: read-out: Activity; outline: as §1
[8] = system: Raji; assay: Inhibition of TPA-induced EBV-early antigen activation in human Raji cells at 100 molar ratio relative to TPA; format: cell-based; parameters: scale not given: the % may be the effect or the level left; conditions: human gammaherpesvirus 4
[9] = system: Mus musculus; assay: Antiinflammatory activity against TPA-induced ear edema in mouse; format: functional
Outline: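 Specific-pathogen-free female ICR mice were housed five per cage at 24 ± 2 °C. Inflammation was induced on the ear with TPA at 1 µg/ear, and the test agent was applied per ear. Ear edema inhibition was expressed as ID50 in mg per ear.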

[10] = Inhibition of TPA-induced EBV-early antigen activation in human Raji cells relative to TPA; format: cell-based, human gammaherpesvirus 4

Row | Structure (SMILES) | IC50 [10] [molar ratio] | Activity [1] [%] | viability at 100 molar ratio [2] [%] | Activity [3] [%] | viability at 1000 molar ratio [4] [%] | viability at 500 molar ratio [5] [%] | Activity [6] [%] | viability at 10 molar ratio [7] [%] | Activity [8] [%] | ID50 [9] [mg]
1 | CCCCOC(=O)[C@H]1O[C@@H](O[C@H]2CC[C@]3(C)[C@H]4CC=C5[C@@H]6CC(C)(C)CC[C@]6(C(=O)O[C@@H]6O[C@H](CO)[C@@H](O)[C@H](O)[C@H]6O)CC[C@@]5(C)[C@]4(C)CC[C@H]3C2(C)C)[C@H](O)[C@@H](O[C@@H]2O[C@H](CO)[C@H](O)[C@H](O)[C@H]2O)[C@@H]1O | 471 | 100 | > 80 | 5.4 | 70 | > 80 | 41.5 | > 80 | 70.1 | 0.06
2 | CCCCOC(=O)[C@H]1O[C@@H](O[C@H]2CC[C@]3(C)[C@H]4CC=C5[C@@H]6CC(C)(C)CC[C@]6(C(=O)O[C@@H]6O[C@H](CO)[C@@H](O)[C@H](O)[C@H]6O)CC[C@@]5(C)[C@]4(C)CC[C@H]3C2(C)C)[C@H](O[C@@H]2O[C@H](CO)[C@@H](O)[C@H](O)[C@H]2O)[C@@H](O[C@@H]2O[C@H](CO)[C@H](O)[C@H](O)[C@H]2O)[C@@H]1O | 480 | 100 | > 80 | 10.6 | 70 | > 80 | 43.2 | > 80 | 71.6 | 0.06
3 | COC(=O)[C@H]1O[C@@H](O[C@H]2CC[C@]3(C)[C@H]4CC=C5[C@@H]6CC(C)(C)CC[C@]6(C(=O)O[C@@H]6O[C@H](CO)[C@@H](O)[C@H](O)[C@H]6O)CC[C@@]5(C)[C@]4(C)CC[C@H]3C2(C)C)[C@H](O[C@@H]2O[C@H](CO)[C@@H](O)[C@H](O)[C@H]2O)[C@@H](O[C@@H]2O[C@H](CO)[C@H](O)[C@H](O)[C@H]2O)[C@@H]1O | 487 | 100 | > 80 | 16 | 70 | > 80 | 53.6 | > 80 | 77.8 | 0.06

The next lines start with results.

Row | IC50 [10] [molar ratio] | Structure (SMILES) | Activity [1] [%] | viability at 100 molar ratio [2] [%] | Activity [3] [%] | viability at 1000 molar ratio [4] [%] | viability at 500 molar ratio [5] [%] | Activity [6] [%] | viability at 10 molar ratio [7] [%] | Activity [8] [%] | ID50 [9] [mg]
4 | 480 | COC(=O)[C@H]1O[C@@H](O[C@H]2CC[C@]3(C)[C@H]4CC=C5[C@@H]6CC(C)(C)CC[C@]6(C(=O)O[C@@H]6O[C@H](CO)[C@@H](O)[C@H](O)[C@H]6O)CC[C@@]5(C)[C@]4(C)CC[C@H]3C2(C)C)[C@H](O)[C@@H](O[C@@H]2O[C@H](CO)[C@H](O)[C@H](O)[C@H]2O)[C@@H]1O | 100 | > 80 | 14.4 | 70 | > 80 | 52.1 | > 80 | 74.3 | 0.1
5 | 475 | CC1(C)CC[C@]2(C(=O)O[C@@H]3O[C@H](CO)[C@@H](O)[C@H](O)[C@H]3O)CC[C@]3(C)C(=CC[C@@H]4[C@@]5(C)CC[C@H](O[C@@H]6O[C@H](C(=O)O)[C@@H](O)[C@H](O[C@@H]7O[C@H](CO)[C@H](O)[C@H](O)[C@H]7O)[C@H]6O)C(C)(C)[C@@H]5CC[C@]43C)[C@@H]2C1 [CALENDULAGYCOSIDE C] | 100 | > 80 | 13.2 | 70 | > 80 | 51 | > 80 | 73.1 | 0.2
